1 molecule from ChEMBL document CHEMBL4321880 (J Med Chem, 2020) can be followed below.

Structures are written as SMILES.

One data set addresses CYP3A5 (Homo sapiens, UniProt P20815). Kind of data set: Inhibition of human recombinant CYP3A5 expressed in supersomes assessed as decrease in formation of D-luciferin at 1.89 uM using luciferin-IPA as substrate incubated for 10 mins in presence of NADPH by P450-Glo luminescence assay relative to control. The note with it: probe luciferin-IPA.
Another data set deals with T1, Cytochrome P450 2C8 (Homo sapiens, UniProt P10632).
T1 sequence (P10632 whole entry): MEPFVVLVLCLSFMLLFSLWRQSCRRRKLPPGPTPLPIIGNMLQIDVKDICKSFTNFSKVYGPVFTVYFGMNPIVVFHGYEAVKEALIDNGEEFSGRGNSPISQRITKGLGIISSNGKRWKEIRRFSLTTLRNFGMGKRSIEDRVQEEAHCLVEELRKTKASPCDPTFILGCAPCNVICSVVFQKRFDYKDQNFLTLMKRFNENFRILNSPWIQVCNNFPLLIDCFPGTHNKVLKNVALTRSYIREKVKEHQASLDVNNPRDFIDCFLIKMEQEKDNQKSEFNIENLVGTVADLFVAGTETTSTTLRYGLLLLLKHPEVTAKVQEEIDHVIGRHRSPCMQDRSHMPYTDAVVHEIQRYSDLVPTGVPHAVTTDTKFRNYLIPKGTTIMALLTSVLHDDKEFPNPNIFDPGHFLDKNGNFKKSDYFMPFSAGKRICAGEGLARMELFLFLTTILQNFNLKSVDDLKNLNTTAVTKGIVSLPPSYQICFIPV
Kind of data set: Inhibition of CYP2C8 in human liver microsomes assessed as formation of desethylamodiaquine at 1.85 uM using amodiaquine as substrate incubated for 10 mins in presence of NADPH by LC-MS/MS analysis. Format: ADME. Put shortly:
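Pooled human liver microsomes with 2 mM NADPH in 100 mM KPO4 pH 7.4, 5 mM MgCl2, 37 °C, technical triplicate, final DMSO 0.2%. Probe (substrate, level, protein, time): 1A2 tacrine 5 μM, 0.2 mg/mL, 10 min; 2B6 bupropion 100 μM, 0.25 mg/mL, 10 min; 2C8 amodiaquine 5 μM, 0.25 mg/mL, 10 min; 2C9 tolbutamide 100 μM, 0.5 mg/mL, 15 min; 2C19 mephenytoin 100 μM, 0.25 mg/mL, 60 min; 2D6 dextromethorphan 5 μM, 0.5 mg/mL, 10 min; 3A4 midazolam 2.5 μM or testosterone 50 μM, 0.25 mg/mL, 10 min. Methanol quench, metabolites measured by LC-MS/MS.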

CYP3A5, sequence (P20815 whole entry): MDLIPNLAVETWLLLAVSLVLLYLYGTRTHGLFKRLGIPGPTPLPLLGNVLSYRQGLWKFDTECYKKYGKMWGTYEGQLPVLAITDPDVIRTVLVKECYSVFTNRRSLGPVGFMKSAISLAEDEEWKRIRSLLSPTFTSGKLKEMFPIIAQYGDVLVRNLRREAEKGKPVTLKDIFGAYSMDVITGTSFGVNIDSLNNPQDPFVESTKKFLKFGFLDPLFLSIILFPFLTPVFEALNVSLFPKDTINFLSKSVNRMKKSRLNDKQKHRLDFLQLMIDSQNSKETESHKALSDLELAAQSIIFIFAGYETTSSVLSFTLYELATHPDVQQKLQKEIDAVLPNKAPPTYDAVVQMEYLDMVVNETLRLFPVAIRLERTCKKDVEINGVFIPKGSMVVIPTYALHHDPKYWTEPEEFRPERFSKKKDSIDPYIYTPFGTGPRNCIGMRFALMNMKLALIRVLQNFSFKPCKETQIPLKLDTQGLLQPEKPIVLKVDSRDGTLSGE

In the case of `CCC(=O)O[C@]1(C(=O)CCl)[C@@H](C)C[C@H]2[C@@H]3CCC4=CC(=O)C=C[C@]4(C)[C@@]3(F)[C@@H](O)C[C@@]21C` [CLOBETASOL PROPIONATE], at CYP3A5, the inhibition at 10 min, 1.89 µM is 90%. For the same molecule, on Cytochrome P450 2C8, the “inhibition (INH)” value is given as “Not Active”.
